What was measured:
[1] = test system: Mus musculus; assay: Anticonvulsant activity in mouse assessed as protection against strychnine-induced seizure at 1 mmol/kg, ip administered 30 min prior to strychnine-challenge measured after 60 mins relative to control; type: functional
[2] = test system: Mus musculus; assay: Anticonvulsant activity in mouse assessed as protection against maximal electroshock-induced seizure at 1 mmol/kg, ip administered 30 min prior to maximal electroshock-challenge measured after 60 mins relative to control; type: functional
[3] = test system: Mus musculus; assay: Anticonvulsant activity in mouse assessed as protection against pentylenetetrazol-induced seizure at 1 mmol/kg, ip administered 30 min prior to pentylenetetrazol-challenge measured after 60 mins relative to control; type: functional
[4] = Neurotoxicity in ip dosed mouse assessed as impaired motor coordination administered 30 mins prior to test by chimney test; type: toxicity, organism-based; conditions: in vivo
In short: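 Mice, Chimney test. TD50 is the dose that produces minimal neurological toxicity (impaired motor coordination) in 50% of animals, estimated from testing at several doses.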

[5] = Toxicity in ip dose mouse assessed as mortality; type: organism-based; conditions: in vivo
In short: (§1)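 In mice, LD50 is the dose causing 50% mortality. ED50 is the dose protecting 50% of mice against pentylenetetrazole-induced seizures. Therapeutic index = LD50/ED50.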

[6] = Therapeutic index, ratio of LD50 for mouse to ED50 for pentylenetetrazol-induced seizure in mouse; type: organism-based; conditions: in vivo, read-out: Ratio LD50/ED50; in short: as §1
[7] = test system: Mus musculus; assay: Anticonvulsant activity in ip dosed mouse assessed as protection against pentylenetetrazol-induced seizure administered 30 min prior to pentylenetetrazol-challenge measured after 60 mins; type: functional
In short: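 Mice received several doses for quantification. ED50 taken as the dose protecting 50% of mice against pentylenetetrazol-induced seizures.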

[8] = species: Mus musculus; assay: Protective index, ratio of TD50 for mouse to ED50 for pentylenetetrazol-induced seizure in mouse; type: functional
In short: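 Mice. Index is TD50/ED50. TD50 is the dose causing minimal neurological toxicity in 50% of mice in the Chimney test. ED50 is the dose protecting 50% of mice against pentylenetetrazole-induced seizures. Both are estimated from testing at several doses.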

[9] = test system: Mus musculus; assay: Anticonvulsant activity in mouse assessed as protection against picrotoxin-induced seizure at 1 mmol/kg, ip administered 30 min prior to picrotoxin-challenge measured after 60 mins relative to control; type: functional
[10] = test system: UACC-62; assay: Growth inhibition of human UACC62 cells at 10 uM relative to control; type: functional; conditions: read-out: GI
In short: (§2)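 Single-dose screen across the 60-cell-line human tumor panel at 10 μM. Growth inhibition is reported as a percentage, taken as 100 minus the % growth relative to untreated control.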

[11] = test system: NCI-H226; assay: Growth inhibition of human NCI-H226 cells at 10 uM relative to control; type: functional; conditions: read-out: GI
In short: (§3)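 Each cell line in a 60-line human tumour panel exposed to one 10 μM concentration. Growth inhibition percentage computed as 100 minus the percentage activity relative to control.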

[12] = test system: SK-MEL-28; assay: Growth inhibition of human SK-MEL-28 cells at 10 uM relative to control; type: functional; conditions: read-out: GI; in short: as §3
[13] = test system: HCC 2998; assay: Growth inhibition of human HCC2998 cells at 10 uM relative to control; type: functional; conditions: read-out: GI; in short: as §3
[14] = test system: SNB-75; assay: Growth inhibition of human SNB75 cells at 10 uM relative to control; type: functional; conditions: read-out: GI; in short: as §2
[15] = test system: PC-3; assay: Growth inhibition of human PC3 cells at 10 uM relative to control; type: functional; conditions: read-out: GI; in short: as §3
[16] = test system: OVCAR-8; assay: Growth inhibition of human OVCAR8 cells at 10 uM relative to control; type: functional; conditions: read-out: GI; in short: as §3
[17] = test system: CAKI-1; assay: Growth inhibition of human CAKI-1 cells at 10 uM relative to control; type: functional; conditions: read-out: GI; in short: as §3
[18] = test system: A549; assay: Growth inhibition of human A549 cells at 10 uM relative to control; type: functional; conditions: read-out: GI; in short: as §3
[19] = test system: SF-295; assay: Growth inhibition of human SF295 cells at 10 uM relative to control; type: functional; conditions: read-out: GI; in short: as §3
[20] = Growth inhibition of human Hs 578T cells at 10 uM relative to control; type: functional; conditions: read-out: GI; in short: as §3
[21] = test system: U-251; assay: Growth inhibition of human U251 cells at 10 uM relative to control; type: functional; conditions: read-out: GI; in short: as §2
[22] = test system: NCI-H23; assay: Growth inhibition of human NCI-H23 cells at 10 uM relative to control; type: functional; conditions: read-out: GI; in short: as §3
[23] = test system: CCRF-CEM; assay: Growth inhibition of human CCRF-CEM cells at 10 uM relative to control; type: functional; conditions: read-out: GI; in short: as §3
[24] = test system: UO-31; assay: Growth inhibition of human UO31 cells at 10 uM relative to control; type: functional; conditions: read-out: GI; in short: as §2
[25] = test system: K562; assay: Growth inhibition of human K562 cells at 10 uM relative to control; type: functional; conditions: read-out: GI; in short: as §3
[26] = test system: HT-29; assay: Growth inhibition of human HT-29 cells at 10 uM relative to control; type: functional; conditions: read-out: GI; in short: as §3
[27] = test system: A498; assay: Growth inhibition of human A498 cells at 10 uM relative to control; type: functional; conditions: read-out: GI; in short: as §3
[28] = test system: SF-539; assay: Growth inhibition of human SF539 cells at 10 uM relative to control; type: functional; conditions: read-out: GI; in short: as §3
[29] = test system: HL-60(TB); assay: Growth inhibition of human HL-60(TB) cells at 10 uM relative to control; type: functional; conditions: read-out: GI
In short: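 Single-dose screen at 10 μM across the 60-cell-line tumour panel. Percent growth inhibition = 100 minus percent growth activity relative to untreated control.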

[30] = test system: MOLT-4; assay: Growth inhibition of human MOLT4 cells at 10 uM relative to control; type: functional; conditions: read-out: GI; in short: as §3
[31] = test system: SNB-19; assay: Growth inhibition of human SNB19 cells at 10 uM relative to control; type: functional; conditions: read-out: GI; in short: as §2
[32] = test system: NCI-H522; assay: Growth inhibition of human NCI-H522 cells at 10 uM relative to control; type: functional; conditions: read-out: GI; in short: as §3
[33] = test system: EKVX; assay: Growth inhibition of human EKVX cells at 10 uM relative to control; type: functional; conditions: read-out: GI; in short: as §3
[34] = test system: RPMI-8226; assay: Growth inhibition of human RPMI8226 cells at 10 uM relative to control; type: functional; conditions: read-out: GI; in short: as §3
[35] = test system: HCT-116; assay: Growth inhibition of human HCT116 cells at 10 uM relative to control; type: functional; conditions: read-out: GI; in short: as §3

Cc1ccccc1-n1c(C)nc2cc(/N=C/c3ccco3)ccc2c1=O
Activity [1]: 0% | Activity [2]: 50% | Activity [3]: 0%

Cc1ccccc1-n1c(C)nc2cc(N3C(=O)C=CC3=O)ccc2c1=O
Activity [1]: 0% | Activity [2]: 33% | Activity [3]: 0%

Cc1ccccc1-n1c(C)nc2cc(-n3c(C)nc4ccc(Cl)cc4c3=O)ccc2c1=O
Activity [1]: 0% | Activity [2]: 50% | Activity [3]: 33%

Cc1ccccc1-n1c(C)nc2cc(/N=C/c3ccc(Cl)cc3)ccc2c1=O
TD50 at 0.5 h [4]: 890 µmol/kg | LD50 [5]: 1810 µmol/kg | selectivity ratio [6]: 4.6 | Activity [1]: 0% | ED50 [7]: 350 µmol/kg | Activity [2]: 100% | Activity [3]: 100% | Ratio TD50/ED50 [8]: 2.54 | Activity [9]: 50%

Cc1ccccc1-n1c(C)nc2cc(NS(=O)(=O)c3ccccc3)ccc2c1=O
inhibition of growth at 10 µM [10]: 9% | inhibition of growth at 10 µM [11]: 2.5% | inhibition of growth at 10 µM [12]: 2.4% | inhibition of growth at 10 µM [13]: 4% | inhibition of growth at 10 µM [14]: 14.8% | inhibition of growth at 10 µM [15]: 8% | inhibition of growth at 10 µM [16]: 5.4% | inhibition of growth at 10 µM [17]: 4% | inhibition of growth at 10 µM [18]: 5% | inhibition of growth at 10 µM [19]: 9% | inhibition of growth at 10 µM [20]: 3.2% | inhibition of growth at 10 µM [21]: 4% | inhibition of growth at 10 µM [22]: 5.2% | inhibition of growth at 10 µM [23]: 13% | inhibition of growth at 10 µM [24]: 13.6% | inhibition of growth at 10 µM [25]: 10% | inhibition of growth at 10 µM [26]: 3% | inhibition of growth at 10 µM [27]: 8% | inhibition of growth at 10 µM [28]: 4% | inhibition of growth at 10 µM [29]: 4% | inhibition of growth at 10 µM [30]: 12.2% | inhibition of growth at 10 µM [31]: 4% | inhibition of growth at 10 µM [32]: 2.2% | inhibition of growth at 10 µM [33]: 14.3% | inhibition of growth at 10 µM [34]: 12% | inhibition of growth at 10 µM [35]: 4%

Cc1ccccc1-n1c(C)nc2cc(/N=C/c3ccc(F)cc3)ccc2c1=O
TD50 at 0.5 h [4]: 930 µmol/kg | LD50 [5]: 1710 µmol/kg | selectivity ratio [6]: 5.5 | Activity [1]: 0% | ED50 [7]: 310 µmol/kg | Activity [2]: 100% | Activity [3]: 100% | Ratio TD50/ED50 [8]: 3 | Activity [9]: 75%

Reference: ChEMBL document CHEMBL1955778, “Design and synthesis of novel 7-aminoquinazoline derivatives: antitumor and anticonvulsant activities” (Bioorg Med Chem Lett, 2012)
